Source: PMC4508496 (Theranostics, 2015)
Entries after “also recorded” stand apart in the source; their conditions may differ. * marks the point of attachment. AMC = Cc1cc(=O)oc2cc(N*)ccc12; Boc = CC(C)(C)OC(=O)*

Legend:
MDA-MB-468 cells [1] = test: Cell permeability of 1-Cold by fluorescence cell imaging; assay type: cell-based, human; conditions: 100 µM, 37 °C, 0.5 h, fluorescence microscopy
Outline: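 MDA-MB-468 breast adenocarcinoma cells were grown in DMEM with 10% FBS at 37 °C under 5% CO2. Cells (3 × 10^6) were exposed to the test compound (100 µM, 37 °C, 0.5 h) and washed three times with PBS. They were then imaged live on an inverted fluorescence microscope in the DAPI channel, with DIC overlay. The probe emits at 450 nm after intracellular furin-driven condensation.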

[2] = Nanoparticle characterisation after furin incubation; assay type: physicochemical; conditions: 100 μM, furin 1 nmol/U, pH 7.4, 37 °C, 4 h vs before incubation
Outline: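 The non-radioactive analogue (100 µM) was incubated with furin (1 nmol/U) for 4 h at 37 °C. UV-vis spectra were recorded at room temperature. For TEM (200 kV), carbon-coated copper grids were dipped in the suspension, plunged into liquid nitrogen and freeze-dried. SEM was run on the same mixture. One furin unit releases 1 pmol MCA from Boc-RVRR-MCA per minute at 30 °C.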

furin [3] = molecular target: T1, furin (Homo sapiens, UniProt P09958); test: Michaelis-Menten kinetics of furin cleavage; assay type: biochemical
furin [4] = molecular target: T1, furin; test: Time course HPLC analysis of furin-controlled condensation; assay type: biochemical; conditions: 100 µM, 1 nmol/U of furin, 37 °C
Outline: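 The non-radioactive analogue (100 µM) was incubated with furin (1 nmol/U) at 37 °C. Mixtures were analysed by HPLC eluted with CH3CN and water, each containing 0.1% TFA, against the untreated compound in water.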

MDA-MB-468 cells [5] = test: MTT assay; assay type: cell-based, human; conditions: for cells survived (MTT): MDA-MB-468
Outline: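 MDA-MB-468 cells in log phase were seeded at 3 × 10^3 per well and settled 12 h (37 °C, 5% CO2). They were then exposed to the test compound at 25, 50 or 100 µM in medium for 3, 6 or 12 h. MTT (5 mg/mL stock in PBS, pH 7.4) was added for 4 h, and formazan was dissolved in 10% SDS/PBS. Absorbance was read at 570/680 nm. Viability (%) = mean treated absorbance / mean control absorbance × 100.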

[6] = Pharmacokinetic study of 1 in mice after i.v. administration; assay type: in vivo; conditions: i.v. about 3.0 mCi/kg, n = 5
Outline: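 Mice received the 18F radiotracer intravenously at about 3.0 mCi/kg. Mean plasma concentration–time profiles were fitted to a two-compartment model, from which t1/2, AUC0-t, CLtot, Vd and Cmax were derived.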

MDA-MB-468 cells [7] = test: Cellular efflux titration; assay type: cell-based, human; conditions: 120 min efflux
Outline: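 MDA-MB-468 cells (1 million per well) were loaded for 1 h at 37 °C with 4 μCi of the 18F probe plus 0, 5, 25 or 50 μM of its non-radioactive analogue. Medium was then refreshed, marking efflux time 0. At 5–120 min the medium was exchanged and the removed medium was γ-counted. Cells were harvested and counted at 120 min to back-calculate total radioactivity at time 0.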

MDA-MB-468 cells [8] = test: Cell uptake of 1; assay type: cell-based, human; conditions: 30 min; 600,000 MDA-MB-468 cells, 1 µCi of 1; γ-counter
Outline: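 MDA-MB-468 cells (600,000 per well) were seeded for 6 h. Medium was then replaced with fresh medium carrying 1 µCi of the 18F-labelled probe per well. Cells and medium were harvested at 5, 10, 20, 30, 60 and 90 min, and radioactivity was counted on a γ-counter.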

MDA-MB-468 tumor = test: MicroPET tumor uptake in MDA-MB-468 tumor-bearing nude mice; assay type: in vivo; conditions: for tumor uptake of 1: PET, n = 4
Outline: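 Female BALB/c nude mice (4–8 weeks) received subcutaneous foreleg xenografts of 4 × 10^7 MDA-MB-468 cells in PBS, grown 4–6 weeks. Under isoflurane, mice were randomised to tail-vein dosing: 85 µCi of the 18F probe alone, or the probe plus 20 µmol/kg of its non-radioactive analogue. Ten-minute static PET scans were taken at 10 min to 6 h, reconstructed by 3D OSEM without attenuation or scatter correction. Decay-corrected ROI values were converted assuming 1 g/mL tissue density and divided by administered activity to give %ID/g.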

furin [9] = molecular target: T1, furin; conditions: 30 °C; ref Bachem; cited from earlier work

T1 sequence (P09958 108-595 limits assumed): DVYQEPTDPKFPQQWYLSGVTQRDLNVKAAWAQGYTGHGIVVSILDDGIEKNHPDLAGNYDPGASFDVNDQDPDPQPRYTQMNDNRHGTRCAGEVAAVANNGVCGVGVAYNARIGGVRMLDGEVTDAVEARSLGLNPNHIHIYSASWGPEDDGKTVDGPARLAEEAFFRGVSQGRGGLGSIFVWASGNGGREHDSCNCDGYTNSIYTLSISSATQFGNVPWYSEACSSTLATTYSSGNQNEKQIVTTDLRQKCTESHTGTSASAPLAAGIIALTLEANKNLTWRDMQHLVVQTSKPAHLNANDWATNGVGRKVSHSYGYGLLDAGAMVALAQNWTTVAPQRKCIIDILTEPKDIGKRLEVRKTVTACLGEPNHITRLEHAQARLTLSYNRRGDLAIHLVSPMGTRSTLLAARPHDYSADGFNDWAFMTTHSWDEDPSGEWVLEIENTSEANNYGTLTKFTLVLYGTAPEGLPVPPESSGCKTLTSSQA

CC(=O)N[C@@H](CCCNC(=N)N)C(=O)N[C@H](C(=O)N[C@@H](CCCNC(=N)N)C(=O)N[C@@H](CCCNC(=N)N)C(=O)N[C@@H](CSSC(C)(C)C)C(=O)N[C@@H](CCCCNC(=O)c1ccc(F)cc1)C(=O)Nc1ccc2nc(C#N)sc2c1)C(C)C [1-Cold]
cell permeability (intracellular fluorescence) (MDA-MB-468 cells [1]): good cell permeability | UV-vis absorption at 500-700 nm (light scattering, aggregation) [2]: obvious increase of absorption | Kcat of furin relative to Boc-RVRR-AMC (furin [3]; calculated, Figure S10): 35 times | Kcat/KM of furin relative to Boc-RVRR-AMC (furin [3]; calculated, Figure S10): 15 times | binding affinity to furin, fold lower than that of Boc-RVRR-AMC (furin [3]; from KM values): 2.4 fold | time in which furin-controlled condensation was accomplished (furin [4]): ≤ 2 h | cells survived (MTT) (MDA-MB-468 cells [5]; 25 µM, 3 h): 110% | cells survived (MTT) (MDA-MB-468 cells [5]; 25 µM, 12 h): 98% | cells survived (MTT) (MDA-MB-468 cells [5]; 50 µM, 3 h): 103% | cells survived (MTT) (MDA-MB-468 cells [5]; 50 µM, 12 h): 105% | cells survived (MTT) (MDA-MB-468 cells [5]; 100 µM, 3 h): 87% | cells survived (MTT) (MDA-MB-468 cells [5]; 100 µM, 12 h): 68% | cytotoxicity to MDA-MB-468 cells (MTT), in words (MDA-MB-468 cells [5]; up to 12 h (abstract: 50 µM)): did not impose cytotoxicity; also recorded: nontoxic

Acetyl-Arg-Val-Arg-Arg-Cys(StBu)-Lys(^18F-FB)-CBT [compound 1]
Cmax [6]: 7.471 mCi L^-1 | mean AUC0-t [6]: 452.2 min mCi L^-1 | initial radioactivity retained after cell efflux (MDA-MB-468 cells [7]; 4 μCi of 1 alone, 1 h pre-incubation 37 °C, 1 million cells): 13.1 ± 1.2% | initial radioactivity retained after cell efflux (MDA-MB-468 cells [7]; 4 μCi of 1 co-incubated with 5 μM 1-Cold): 20.3 ± 4.2% | initial radioactivity retained after cell efflux (MDA-MB-468 cells [7]; 4 μCi of 1 co-incubated with 25 μM 1-Cold): 28.5 ± 1.4% | initial radioactivity retained after cell efflux (MDA-MB-468 cells [7]; 4 μCi of 1 co-incubated with 50 μM 1-Cold): 32.1 ± 0.9% | cellular uptake (plateau) (MDA-MB-468 cells [8]): 20.4 % of total radioactivity | tumor uptake ratio (Co-injected/1 alone) (MDA-MB-468 tumor; 10 min p.i.): 2.5 | tumor uptake of 1 (MDA-MB-468 tumor; 10 min p.i., 85 µCi 1 alone): 1.02 ± 0.19 % ID/g | tumor uptake of 1 (MDA-MB-468 tumor; 10 min p.i., co-injected 85 µCi 1 + 20 µmol/kg 1-Cold): 2.52 ± 0.95 % ID/g | tumor uptake ratio (Co-injected/1 alone) (MDA-MB-468 tumor; 30 min p.i.): 3.6 | tumor uptake of 1 (MDA-MB-468 tumor; 30 min p.i., 85 µCi 1 alone): 1.12 ± 0.08 % ID/g | tumor uptake of 1 (MDA-MB-468 tumor; 30 min p.i., co-injected 85 µCi 1 + 20 µmol/kg 1-Cold): 4.08 ± 0.48 % ID/g | tumor uptake ratio (Co-injected/1 alone) (MDA-MB-468 tumor; 60 min p.i.): 6.4 | tumor uptake of 1 (MDA-MB-468 tumor; 60 min p.i., 85 µCi 1 alone): 0.52 ± 0.18 % ID/g | tumor uptake of 1 (MDA-MB-468 tumor; 60 min p.i., co-injected 85 µCi 1 + 20 µmol/kg 1-Cold): 3.31 ± 1.22 % ID/g | tumor uptake ratio (Co-injected/1 alone) (MDA-MB-468 tumor; 120 min p.i.): 7.9 | tumor uptake of 1 (MDA-MB-468 tumor; 120 min p.i., co-injected 85 µCi 1 + 20 µmol/kg 1-Cold): 2.27 ± 1.86 % ID/g | tumor uptake of 1 (MDA-MB-468 tumor; 240 min p.i., 85 µCi 1 alone): 0.19 ± 0.03 % ID/g | tumor uptake of 1 (MDA-MB-468 tumor; 240 min p.i., co-injected 85 µCi 1 + 20 µmol/kg 1-Cold): 1.55 ± 1.75 % ID/g | tumor uptake ratio (Co-injected/1 alone) (MDA-MB-468 tumor; 360 min p.i.): 6.5 | tumor uptake of 1 (MDA-MB-468 tumor; 360 min p.i., 85 µCi 1 alone): 0.19 ± 0.05 % ID/g | tumor uptake of 1 (MDA-MB-468 tumor; 360 min p.i., co-injected 85 µCi 1 + 20 µmol/kg 1-Cold): 1.28 ± 1.07 % ID/g

Boc-RVRR-{AMC} [Boc-RVRR-AMC]
speed of furin cleavage of commercial substrate (furin [9]): 1 pmol/U per min
